Laboratory results: ChEMBL document CHEMBL1156957, “Synthesis, antitubulin, and antiproliferative SAR of analogues of 2-methoxyestradiol-3,17-O,O-bis-sulfamate” (J Med Chem, 2010)

Legend:
[1] = tested on: DU-145; test: Antiproliferative activity against human DU145 cells after 96 hrs by WST-1 assay; assay type: functional; details: DU-145, 96 h
How it was run: (§1)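 DU-145 and MDA-MB-231 cells kept in RPMI-1640 with 10% FBS, penicillin and streptomycin at 37 °C, 5% CO2. Seeded at 5000 cells/well and exposed to 10^-9–10^-4 M compound or vehicle for 96 h. Live cells counted by WST-1. Viability taken as percent of mean control and GI50 derived. Triplicate experiments.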

[2] = tested on: MDA-MB-231; test: Antiproliferative activity against human MDA-MB-231 cells after 96 hrs by WST-1 assay; assay type: functional; details: MDA-MB-231, 96 h; how it was run: as §1
[3] = tested on: SN12C; test: Antiproliferative activity against human SN12C cells after 96 hrs by WST-1 assay; assay type: functional
[4] = tested on: HOP-62; test: Antiproliferative activity against human HOP62 cells after 96 hrs by WST-1 assay; assay type: functional; details: HOP-62, 96 h
[5] = tested on: UACC-62; test: Antiproliferative activity against human UACC62 cells after 96 hrs by WST-1 assay; assay type: functional; details: UACC-62, 96 h
[6] = tested on: OVCAR-3; test: Antiproliferative activity against human OVCAR-3 cells after 96 hrs by WST-1 assay; assay type: functional; details: OVCAR-3, 96 h
[7] = tested on: HCT-116; test: Antiproliferative activity against human HCT116 cells after 96 hrs by WST-1 assay; assay type: functional; details: HCT-116, 96 h
[8] = tested on: SF-539; test: Antiproliferative activity against human SF539 cells after 96 hrs by WST-1 assay; assay type: functional; details: SF-539, 96 h
[9] = tested on: MCF7; test: Antiproliferative activity against human MCF7 cells after 96 hrs by WST-1 assay; assay type: functional; details: MCF7, 96 h
[10] = Inhibition of bovine brain tubulin assembly assessed as decrease in turbidity after 20 mins; parameters: species or system Bos taurus
How it was run: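 Bovine brain tubulin at 1.0 mg/mL (10 μM) preincubated 15 min at 30 °C with varying compound concentrations, no GTP. Chilled on ice, then GTP added (0.4 mM final). Baseline taken at 0 °C, then rapid jump to 30 °C and turbidity rise followed spectrophotometrically for 20 min. IC50 is the concentration halving the turbidity increase.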

[11] = species on record: Bos taurus; test: Displacement of [3H]colchicine from bovine brain tubulin at 5 uM after 10 mins

GI50 [1] [nM] | GI50 [2] [nM] | GI50 [6] [nM] | GI50 [7] [nM] | GI50 [9] [nM] | IC50 [10] [nM] | inhibition [11] [%] | SMILES | GI50 [3] [nM] | GI50 [4] [nM] | GI50 [5] [nM] | GI50 [8] [nM]
54 | 141 | – | – | – | – | – | CCc1cc2c(cc1OS(N)(=O)=O)CC[C@@H]1[C@@H]2CC[C@]2(C)[C@@H](CC#N)CC[C@@H]12 | – | – | – | –
10100 | 9500 | 39800 | 11500 | – | – | – | CCc1cc2c(cc1O)CC[C@@H]1[C@@H]2CC[C@]2(C)[C@@H](CN(C)C)CC[C@@H]12 | 43700 | 21400 | 18600 | 16200
> 100000 | – | – | – | – | – | – | CCc1cc2c(cc1O)CC[C@@H]1[C@@H]2CC[C@]2(C)[C@@H](NS(C)(=O)=O)CC[C@@H]12 | – | – | – | –
7960 | 4740 | – | – | – | – | – | CCc1cc2c(cc1O)CC[C@@H]1[C@@H]2CC[C@]2(C)[C@@H](CCN(C)C)CC[C@@H]12 | – | – | – | –
190 | 230 | < 10 | < 10 | – | 2100 | 37 | CCc1cc2c(cc1OS(N)(=O)=O)CC[C@@H]1[C@@H]2CC[C@]2(C)[C@@H](CS(C)(=O)=O)CC[C@@H]12 | < 10 | < 10 | 10700 | < 10
520 | 230 | 540 | 780 | – | – | – | COc1cc2c(cc1OS(N)(=O)=O)CC[C@@H]1[C@@H]2CC[C@]2(C)[C@@H](OS(C)(=O)=O)CC[C@@H]12 | 3100 | 1170 | 650 | 340
3400 | – | – | – | – | 20000 | – | CCCc1cc2c(cc1OS(N)(=O)=O)CC[C@@H]1[C@@H]2CC[C@]2(C)C(OS(N)(=O)=O)CC[C@@H]12 (some centres undefined) | – | – | – | –
> 100000 | – | – | – | – | – | – | CCc1cc2c(cc1O)CC[C@@H]1[C@@H]2CC[C@]2(C)[C@@H](NS(N)(=O)=O)CC[C@@H]12 | – | – | – | –
62 | 71 | – | – | – | 1300 | 78 | COc1cc2c(cc1OS(N)(=O)=O)CC[C@@H]1[C@@H]2CC[C@]2(C)[C@@H](CC#N)CC[C@@H]12 | – | – | – | –
5580 | – | – | – | – | – | – | CCc1cc2c(cc1O)CC[C@@H]1[C@@H]2CC[C@]2(C)[C@@H](OS(C)(=O)=O)CC[C@@H]12 | – | – | – | –
> 100000 | > 100000 | – | – | – | – | – | CCc1cc2c(cc1O)CC[C@@H]1[C@@H]2CC[C@@]2(C)[C@H]1CC[C@@H]2S(C)(=O)=O | – | – | – | –
3050 | 4030 | 12600 | 9100 | – | – | – | CCc1cc2c(cc1OS(N)(=O)=O)CC[C@@H]1[C@@H]2CC[C@]2(C)[C@@H](CN(C)C)CC[C@@H]12 | 18200 | 13500 | 11700 | 12600
3540 | 2960 | – | – | – | – | – | CCc1cc2c(cc1OS(N)(=O)=O)CC[C@@H]1[C@@H]2CC[C@]2(C)[C@@H](CCN(C)C)CC[C@@H]12 | – | – | – | –
110 | 230 | – | – | – | 3600 | 28 | CCc1cc2c(cc1OS(N)(=O)=O)CC[C@@H]1[C@@H]2CC[C@@]2(C)[C@H]1CC[C@@H]2S(C)(=O)=O | – | – | – | –
12200 | 10400 | – | – | – | – | – | CCc1cc2c(cc1O)CC[C@@H]1[C@@H]2CC[C@]2(C)[C@@H](C[N+](=O)[O-])CC[C@@H]12 | – | – | – | –
140 | 170 | 25 | 41 | – | 1700 | 74 | CCc1cc2c(cc1OS(N)(=O)=O)CC[C@@H]1[C@@H]2CC[C@]2(C)[C@@H](C[N+](=O)[O-])CC[C@@H]12 | 66 | 31 | 63 | 21
840 | 3520 | 710 | 4370 | – | – | – | CCc1cc2c(cc1OS(N)(=O)=O)CC[C@@H]1[C@@H]2CC[C@]2(C)[C@@H](NS(C)(=O)=O)CC[C@@H]12 | 6920 | 4170 | 5890 | 470

The remaining lines, values behind:

SMILES | GI50 [1] [nM] | GI50 [2] [nM] | GI50 [6] [nM] | GI50 [7] [nM] | GI50 [9] [nM] | IC50 [10] [nM] | inhibition [11] [%] | GI50 [3] [nM] | GI50 [4] [nM] | GI50 [5] [nM] | GI50 [8] [nM]
COc1cc2c(cc1O)CC[C@@H]1[C@@H]2CC[C@]2(C)[C@@H](OS(C)(=O)=O)CC[C@@H]12 | 4200 | 2370 | – | – | – | – | – | – | – | – | –
COc1cc2c(cc1OS(N)(=O)=O)CC[C@@H]1[C@@H]2CC[C@]2(C)[C@@H](NS(N)(=O)=O)CC[C@@H]12 | 6130 | 5600 | – | – | – | – | – | – | – | – | –
COc1cc2c(cc1OS(N)(=O)=O)CC[C@@H]1[C@@H]2CC[C@]2(C)[C@@H](NS(C)(=O)=O)CC[C@@H]12 | 9900 | 5200 | 3500 | 5600 | – | – | – | 23400 | 9600 | 7100 | 3200
CCc1cc2c(cc1O)CC[C@@H]1[C@@H]2CC[C@]2(C)[C@@H](N)CC[C@@H]12 | 60800 | – | – | – | – | – | – | – | – | – | –
COc1cc2c(cc1OS(=O)(=O)N(C)C)CC[C@@H]1[C@@H]2CC[C@]2(C)C(=O)CC[C@@H]12 | – | – | – | – | > 10000 | > 40000 | – | – | – | – | –
CCc1cc2c(cc1OS(N)(=O)=O)CC[C@@H]1[C@@H]2CC[C@]2(C)[C@@H](OS(C)(=O)=O)CC[C@@H]12 | 570 | 200 | < 10 | < 10 | – | 1600 | 49 | < 10 | < 10 | < 10 | < 10
COc1cc2c(cc1O)CC[C@@H]1[C@@H]2CC[C@]2(C)[C@@H](NS(N)(=O)=O)CC[C@@H]12 | 58600 | – | – | – | – | – | – | – | – | – | –
COc1cc2c(cc1OS(N)(=O)=O)CC[C@@H]1[C@@H]2CC[C@]2(C)C(=O)CC[C@@H]12 | 460 | 120 | – | – | – | 3300 | 22 | – | – | – | –
COc1cc2c(cc1O)CC[C@@H]1[C@@H]2CC[C@]2(C)C(OS(N)(=O)=O)CC[C@@H]12 (some centres undefined) | – | – | – | – | – | > 40000 | – | – | – | – | –
COc1cc2c(cc1O)CC[C@@H]1[C@@H]2CC[C@]2(C)[C@@H](N)CC[C@@H]12 | 2640 | 3560 | – | – | – | – | – | – | – | – | –
COc1cc2c(cc1O)CC[C@@H]1[C@@H]2CC[C@]2(C)[C@@H](O)CC[C@@H]12 [2-METHOXYESTRADIOL] | 1220 | – | 210 | 470 | – | 7000 | 17 | 950 | 700 | 360 | 320
COc1cc2c(cc1OCc1ccccc1)CC[C@@H]1[C@@H]2CC[C@]2(C)[C@@H](OS(C)(=O)=O)CC[C@@H]12 | – | – | 2900 | 5900 | – | – | – | 19900 | 6900 | 14400 | 4600
COc1cc2c(cc1O)CC[C@@H]1[C@@H]2CC[C@]2(C)[C@@H](CC#N)CC[C@@H]12 | 490 | 120 | – | – | – | – | – | – | – | – | –
Cc1cc2c(cc1OS(N)(=O)=O)CC[C@@H]1[C@@H]2CC[C@]2(C)C(OS(N)(=O)=O)CC[C@@H]12 (some centres undefined) | 380 | – | – | – | – | 1300 | 46 | – | – | – | –
CCc1cc2c(cc1OS(N)(=O)=O)CC[C@@H]1[C@@H]2CC[C@]2(C)[C@@H](OS(N)(=O)=O)CC[C@@H]12 | – | – | < 10 | – | – | 1300 | 45 | 28 | < 10 | < 10 | < 10
COc1cc2c(cc1O)CC[C@@H]1[C@@H]2CC[C@]2(C)[C@@H](NS(C)(=O)=O)CC[C@@H]12 | > 100000 | – | > 100000 | 60300 | – | – | – | > 100000 | > 100000 | > 100000 | > 100000
COc1cc2c(cc1OS(N)(=O)=O)CC[C@@H]1[C@@H]2CC[C@]2(C)[C@@H](OS(N)(=O)=O)CC[C@@H]12 | – | – | < 10 | 45 | – | 2200 | 28 | – | 51 | < 10 | 36
